Experimental data taken from article PMC4276534 (ChemMedChem, 2014).

Assays:
[1] = test system: 68 GPCR's, ion channels and transporters; assay: EuroFin's Lead Profiling Screen binding assay panel; details: 10 μM
[2] = Intrinsic clearance in human hepatic microsomes; format: in vitro ADME
[3] = biological target: T1, MrgX1 (Homo sapiens, UniProt Q96LB2); assay: Ca2+ imaging assay on MrgX1-expressing HEK293 cells; format: cell-based
Summary of the method: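 Ca2+ imaging in HEK293 cells expressing MrgX1, read as relative fluorescence units. Test compound was titrated alone and with a submaximal BAM8-22 level (10 nM). EC50 came from dose-response curve fitting and was not determined when Emax was <50%. Emax is given as % of a reference analogue. Three repeat experiments, mean±SEM.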

[4] = Plasma protein binding by equilibrium dialysis, human; format: in vitro ADME; details: free fraction
[5] = Plasma protein binding by equilibrium dialysis, rat; format: in vitro ADME; details: free fraction
[6] = Intrinsic clearance in rat hepatic microsomes; format: in vitro ADME
[7] = biological target: T1, MrgX1; assay: HTS triple addition screen for MrgX1 positive allosteric modulators; format: cell-based; details: read-out: MrgX1 EC50; HTS screen value; HEK293 cell line stably expressing MrgX1

T1 sequence (Q96LB2 whole entry): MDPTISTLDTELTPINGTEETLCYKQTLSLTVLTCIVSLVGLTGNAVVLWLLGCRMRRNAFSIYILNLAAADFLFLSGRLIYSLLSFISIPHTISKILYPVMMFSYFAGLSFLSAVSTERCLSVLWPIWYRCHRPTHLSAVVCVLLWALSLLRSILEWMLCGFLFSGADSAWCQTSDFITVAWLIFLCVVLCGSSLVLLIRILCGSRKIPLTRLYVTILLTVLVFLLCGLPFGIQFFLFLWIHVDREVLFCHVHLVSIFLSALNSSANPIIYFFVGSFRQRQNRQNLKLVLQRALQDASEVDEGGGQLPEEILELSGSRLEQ

Molecule: CCOc1ccccc1NC(=O)c1ccccc1NS(=O)(=O)C1CC1 [4l, 2-(cyclopropanesulfonamido)-N-(2-ethoxyphenyl)benzamide]
- Inhibition of radio ligand binding >50% in panel of 68 targets [1]: did not inhibit 67 of the 68 targets
- Human CLHEP, Microsome Predicted Hepatic Clearance [2]: 15.7 mL/min/kg
- Activation of MrgX1 (agonistic activity) ([3]; in the absence of BAM8-22): does not activate MrgX1
- Effect on the EMax of BAM8-22 ([3]; maximum concentration of BAM8-22 used): does not affect the EMax of BAM8-22
- Emax as % of standard compound (4i) ([3]; normalized to the positive control (4i, 100%)): 195 ± 8%
- EC50 ([3]; read-out: MrgX1 EC50, Table 3, alkylsulfonamides, in presence of BAM8-22): 190 ± 60 nM
- Human PPB, Percent Free Compound in Plasma [4]: 0.4%
- Rat PPB, Percent Free Compound in Plasma [5]: 1.7%
- Rat CLHEP, Microsome Predicted Hepatic Clearance [6]: 65.7 mL/min/kg

Molecule: CCOc1ccccc1NC(=O)c1ccccc1NS(C)(=O)=O [SID 4258711]
- EC50 [7]: 96 nM

Molecule: CSc1ccccc1NC(=O)c1ccccc1N(C)S(C)(=O)=O [SID 4262381]
- EC50 [7]: 329 nM

Molecule: H-VGRPEWWMDYQKRYG-OH [BAM8-22, reference compound]
- EC50 ([3]; EC50 of BAM8-22 on MrgX1, with ML382): 2.9 nM
- EC50 ([3]; EC50 of BAM8-22 on MrgX1, without ML382): 18.7 nM
